ChEMBL document CHEMBL5653631, “A Potent and Selective ULK1 Inhibitor Suppresses Autophagy and Sensitizes Cancer Cells to Nutrient Stress” (iScience, 2018)

Key:
[1] = target: Mast/stem cell growth factor receptor Kit (Homo sapiens) (UniProt P10721); experiment: Inhibition of human recombinant KIT at 40 nM in presence of ATP by radiometric assay relative to control
[2] = target: T1, Aurora kinase A (Homo sapiens) (UniProt O14965); experiment: Inhibition of human recombinant AurA at 40 nM related to control ULK1
T1 sequence (whole entry): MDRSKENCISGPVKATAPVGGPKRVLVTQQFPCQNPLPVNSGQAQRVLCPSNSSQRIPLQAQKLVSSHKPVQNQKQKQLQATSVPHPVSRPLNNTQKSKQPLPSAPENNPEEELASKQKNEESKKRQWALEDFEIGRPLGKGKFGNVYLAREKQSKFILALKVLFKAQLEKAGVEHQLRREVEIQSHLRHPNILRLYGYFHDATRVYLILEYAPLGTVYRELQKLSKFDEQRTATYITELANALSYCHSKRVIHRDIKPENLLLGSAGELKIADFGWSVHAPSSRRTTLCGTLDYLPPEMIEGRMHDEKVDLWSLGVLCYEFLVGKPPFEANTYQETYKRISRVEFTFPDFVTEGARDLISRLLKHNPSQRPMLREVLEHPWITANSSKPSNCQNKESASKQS
Method in brief: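 Radiometric activity assays in a panel of 327 human recombinant kinases, each run in duplicate at one inhibitor concentration. Activity remaining is expressed as percent of vehicle control, and percent inhibition is calculated as 100% minus percent activity remaining.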

[3] = target: T2, Cytoplasmic tyrosine-protein kinase BMX (Homo sapiens) (UniProt P51813); experiment: Inhibition of human recombinant BMX at 40 nM related to control ULK1
T2 sequence (whole entry): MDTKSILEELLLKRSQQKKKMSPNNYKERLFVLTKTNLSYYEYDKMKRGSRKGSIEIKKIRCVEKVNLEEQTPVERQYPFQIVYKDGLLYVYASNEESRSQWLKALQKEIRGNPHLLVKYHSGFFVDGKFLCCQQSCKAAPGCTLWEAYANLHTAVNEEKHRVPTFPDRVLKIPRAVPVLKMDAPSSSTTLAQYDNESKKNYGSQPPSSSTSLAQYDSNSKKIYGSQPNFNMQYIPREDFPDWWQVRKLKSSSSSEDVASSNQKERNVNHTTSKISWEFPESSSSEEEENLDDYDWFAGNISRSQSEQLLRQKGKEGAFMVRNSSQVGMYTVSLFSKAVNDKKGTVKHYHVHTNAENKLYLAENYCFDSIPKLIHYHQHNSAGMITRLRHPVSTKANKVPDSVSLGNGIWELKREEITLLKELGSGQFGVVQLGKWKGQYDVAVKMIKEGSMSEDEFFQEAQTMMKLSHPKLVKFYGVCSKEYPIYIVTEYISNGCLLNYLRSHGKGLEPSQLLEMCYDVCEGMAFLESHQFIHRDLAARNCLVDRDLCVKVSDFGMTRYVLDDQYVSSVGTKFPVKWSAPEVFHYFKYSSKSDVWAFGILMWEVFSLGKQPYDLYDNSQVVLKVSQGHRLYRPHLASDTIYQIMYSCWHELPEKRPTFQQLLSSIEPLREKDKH

[4] = target: Mitogen-activated protein kinase 11 (Homo sapiens) (UniProt Q15759); experiment: Inhibition of human recombinant p38beta at 40 nM related to control ULK1
[5] = target: Casein kinase I isoform gamma-2 (Homo sapiens) (UniProt P78368); experiment: Inhibition of human recombinant CK1g2 at 500 nM in presence of ATP by radiometric assay relative to control
[6] = target: Tyrosine-protein kinase Lck (Homo sapiens) (UniProt P06239); experiment: Inhibition of human recombinant LCK at 500 nM in presence of ATP by radiometric assay relative to control
[7] = target: T3, Mitogen-activated protein kinase 13 (Homo sapiens) (UniProt O15264); experiment: Inhibition of human recombinant p38delta at 500 nM in presence of ATP by radiometric assay relative to control
T3 sequence (whole entry): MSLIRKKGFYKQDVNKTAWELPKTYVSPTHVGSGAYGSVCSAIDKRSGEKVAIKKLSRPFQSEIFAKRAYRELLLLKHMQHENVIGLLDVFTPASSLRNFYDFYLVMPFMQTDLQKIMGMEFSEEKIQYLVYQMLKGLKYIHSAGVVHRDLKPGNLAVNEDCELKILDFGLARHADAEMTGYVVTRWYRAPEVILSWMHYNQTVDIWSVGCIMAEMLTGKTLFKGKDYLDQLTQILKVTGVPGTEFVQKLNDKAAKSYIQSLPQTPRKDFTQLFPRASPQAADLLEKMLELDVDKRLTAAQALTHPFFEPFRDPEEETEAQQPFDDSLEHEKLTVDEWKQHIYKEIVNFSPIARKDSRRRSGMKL

[8] = target: T4, Testis-specific serine/threonine-protein kinase 2 (Homo sapiens) (UniProt Q96PF2); experiment: Inhibition of human recombinant TSSK2 at 500 nM in presence of ATP by radiometric assay relative to control
T4 sequence (whole entry): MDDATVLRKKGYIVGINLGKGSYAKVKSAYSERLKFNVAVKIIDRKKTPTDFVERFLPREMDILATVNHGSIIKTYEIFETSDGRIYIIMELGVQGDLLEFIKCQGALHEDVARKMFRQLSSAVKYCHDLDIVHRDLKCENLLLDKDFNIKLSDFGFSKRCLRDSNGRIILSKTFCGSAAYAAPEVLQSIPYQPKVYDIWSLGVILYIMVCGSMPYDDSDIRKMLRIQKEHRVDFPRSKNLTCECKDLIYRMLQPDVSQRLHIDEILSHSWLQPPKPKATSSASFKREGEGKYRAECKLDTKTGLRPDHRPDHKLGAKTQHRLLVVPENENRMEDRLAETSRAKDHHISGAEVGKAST

[9] = target: Tyrosine-protein kinase JAK1 (Homo sapiens) (UniProt P23458); experiment: Inhibition of human recombinant JAK1 at 500 nM related to control ULK1
[10] = target: Casein kinase II subunit alpha' (Homo sapiens) (UniProt P19784); experiment: Inhibition of human recombinant CK2a2 at 15 nM in presence of ATP by radiometric assay relative to control
[11] = target: Dual specificity tyrosine-phosphorylation-regulated kinase 1A (Homo sapiens) (UniProt Q13627); experiment: Inhibition of human recombinant DYRK1A at 15 nM in presence of ATP by radiometric assay relative to control
[12] = target: Activated CDC42 kinase 1 (Homo sapiens) (UniProt Q07912); experiment: Inhibition of human recombinant ACK at 15 nM related to control ULK1
[13] = target: Death-associated protein kinase 1 (Homo sapiens) (UniProt P53355); experiment: Inhibition of human recombinant DAPK1 at 15 nM related to control ULK1
Sequence of Death-associated protein kinase 1 (Homo sapiens) (P53355 whole entry, looked up): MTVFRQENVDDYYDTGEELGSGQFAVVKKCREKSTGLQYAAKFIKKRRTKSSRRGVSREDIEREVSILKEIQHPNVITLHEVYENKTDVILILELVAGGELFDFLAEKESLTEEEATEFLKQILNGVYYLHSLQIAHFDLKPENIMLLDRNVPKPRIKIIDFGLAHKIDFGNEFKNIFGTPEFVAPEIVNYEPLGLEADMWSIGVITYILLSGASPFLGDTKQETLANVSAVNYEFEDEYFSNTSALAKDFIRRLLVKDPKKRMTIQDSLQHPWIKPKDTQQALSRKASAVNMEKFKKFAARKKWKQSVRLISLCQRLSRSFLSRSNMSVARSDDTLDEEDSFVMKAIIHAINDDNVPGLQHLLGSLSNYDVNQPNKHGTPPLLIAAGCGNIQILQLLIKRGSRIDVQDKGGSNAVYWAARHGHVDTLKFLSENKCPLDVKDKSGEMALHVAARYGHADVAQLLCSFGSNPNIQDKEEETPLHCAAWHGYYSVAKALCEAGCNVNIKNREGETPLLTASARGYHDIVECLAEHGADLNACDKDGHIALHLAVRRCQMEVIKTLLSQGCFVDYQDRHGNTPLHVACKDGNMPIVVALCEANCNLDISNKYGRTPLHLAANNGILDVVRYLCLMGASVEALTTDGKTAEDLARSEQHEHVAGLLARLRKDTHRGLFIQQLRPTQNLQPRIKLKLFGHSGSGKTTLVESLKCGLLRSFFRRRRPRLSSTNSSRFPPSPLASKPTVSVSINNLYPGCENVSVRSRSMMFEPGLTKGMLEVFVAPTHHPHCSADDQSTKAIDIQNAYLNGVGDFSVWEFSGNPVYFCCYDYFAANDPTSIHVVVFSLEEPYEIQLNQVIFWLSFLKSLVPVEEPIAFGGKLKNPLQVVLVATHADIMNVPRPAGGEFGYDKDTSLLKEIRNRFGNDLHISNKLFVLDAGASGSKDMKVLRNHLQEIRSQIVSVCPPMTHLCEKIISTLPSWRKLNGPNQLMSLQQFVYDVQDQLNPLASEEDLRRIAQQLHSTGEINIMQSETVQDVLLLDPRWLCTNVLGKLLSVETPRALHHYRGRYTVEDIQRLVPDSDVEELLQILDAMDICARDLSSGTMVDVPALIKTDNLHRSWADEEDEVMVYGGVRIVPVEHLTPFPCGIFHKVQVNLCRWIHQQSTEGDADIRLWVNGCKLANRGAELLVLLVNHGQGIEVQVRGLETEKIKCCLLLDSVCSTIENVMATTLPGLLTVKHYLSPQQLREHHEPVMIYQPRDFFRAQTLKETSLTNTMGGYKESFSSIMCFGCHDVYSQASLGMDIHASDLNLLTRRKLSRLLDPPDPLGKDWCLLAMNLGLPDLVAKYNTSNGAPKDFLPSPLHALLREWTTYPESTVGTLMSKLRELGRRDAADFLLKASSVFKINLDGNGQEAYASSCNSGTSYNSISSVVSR

Sequence of Mast/stem cell growth factor receptor Kit (Homo sapiens) (P10721 whole entry): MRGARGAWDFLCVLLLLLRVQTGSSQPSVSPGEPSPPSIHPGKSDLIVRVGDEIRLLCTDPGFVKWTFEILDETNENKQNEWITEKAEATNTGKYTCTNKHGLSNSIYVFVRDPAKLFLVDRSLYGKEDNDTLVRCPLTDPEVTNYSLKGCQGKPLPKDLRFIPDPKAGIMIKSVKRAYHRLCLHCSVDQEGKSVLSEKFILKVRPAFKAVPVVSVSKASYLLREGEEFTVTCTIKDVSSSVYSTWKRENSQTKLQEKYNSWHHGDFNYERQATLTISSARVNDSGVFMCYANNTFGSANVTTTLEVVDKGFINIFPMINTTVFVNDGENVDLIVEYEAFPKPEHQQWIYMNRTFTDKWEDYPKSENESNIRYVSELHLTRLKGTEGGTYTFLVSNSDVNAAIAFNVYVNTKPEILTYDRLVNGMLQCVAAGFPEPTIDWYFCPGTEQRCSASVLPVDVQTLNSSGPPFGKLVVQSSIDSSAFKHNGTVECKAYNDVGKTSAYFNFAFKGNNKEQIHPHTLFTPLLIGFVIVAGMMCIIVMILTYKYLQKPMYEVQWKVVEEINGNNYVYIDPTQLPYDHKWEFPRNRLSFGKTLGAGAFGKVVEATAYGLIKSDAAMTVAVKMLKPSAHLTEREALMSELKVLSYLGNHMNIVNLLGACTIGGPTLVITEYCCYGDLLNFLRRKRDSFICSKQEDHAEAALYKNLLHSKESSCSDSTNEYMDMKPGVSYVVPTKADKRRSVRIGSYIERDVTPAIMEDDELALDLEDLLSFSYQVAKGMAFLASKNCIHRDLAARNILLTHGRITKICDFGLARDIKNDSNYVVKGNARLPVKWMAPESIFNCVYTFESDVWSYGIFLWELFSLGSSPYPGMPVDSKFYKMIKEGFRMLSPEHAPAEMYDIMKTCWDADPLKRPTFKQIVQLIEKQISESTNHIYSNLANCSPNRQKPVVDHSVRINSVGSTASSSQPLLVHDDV
Sequence of Tyrosine-protein kinase JAK1 (Homo sapiens) (P23458 whole entry): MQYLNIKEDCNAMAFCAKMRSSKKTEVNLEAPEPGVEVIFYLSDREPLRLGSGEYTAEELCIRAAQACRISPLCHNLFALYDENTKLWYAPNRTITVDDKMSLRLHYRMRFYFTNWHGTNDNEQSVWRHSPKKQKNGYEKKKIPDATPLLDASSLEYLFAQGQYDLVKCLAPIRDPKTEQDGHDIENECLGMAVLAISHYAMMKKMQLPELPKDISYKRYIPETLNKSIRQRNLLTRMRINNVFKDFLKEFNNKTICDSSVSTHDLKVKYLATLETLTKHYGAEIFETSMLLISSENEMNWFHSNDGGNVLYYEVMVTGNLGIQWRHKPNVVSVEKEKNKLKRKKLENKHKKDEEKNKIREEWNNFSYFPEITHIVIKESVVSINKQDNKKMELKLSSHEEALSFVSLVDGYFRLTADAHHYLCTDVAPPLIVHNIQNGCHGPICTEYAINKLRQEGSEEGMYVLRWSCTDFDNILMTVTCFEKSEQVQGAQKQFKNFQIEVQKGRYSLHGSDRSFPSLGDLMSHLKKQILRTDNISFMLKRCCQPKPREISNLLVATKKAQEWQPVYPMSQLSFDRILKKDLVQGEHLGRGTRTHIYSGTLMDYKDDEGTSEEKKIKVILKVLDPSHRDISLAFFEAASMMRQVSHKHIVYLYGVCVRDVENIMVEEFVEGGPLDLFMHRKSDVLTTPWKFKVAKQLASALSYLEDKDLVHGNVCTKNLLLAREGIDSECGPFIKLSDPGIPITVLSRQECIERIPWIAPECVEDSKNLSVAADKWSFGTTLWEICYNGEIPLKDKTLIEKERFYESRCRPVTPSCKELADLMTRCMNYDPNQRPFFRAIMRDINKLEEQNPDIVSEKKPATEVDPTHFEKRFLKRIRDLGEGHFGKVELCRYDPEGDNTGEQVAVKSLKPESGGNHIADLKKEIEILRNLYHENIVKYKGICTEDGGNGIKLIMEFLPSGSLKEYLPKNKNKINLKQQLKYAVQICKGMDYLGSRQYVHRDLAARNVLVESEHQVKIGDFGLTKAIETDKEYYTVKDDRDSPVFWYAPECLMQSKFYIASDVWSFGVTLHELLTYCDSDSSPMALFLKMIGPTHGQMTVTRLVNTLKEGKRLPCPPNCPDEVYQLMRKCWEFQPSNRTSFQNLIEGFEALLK
Sequence of Casein kinase I isoform gamma-2 (Homo sapiens) (P78368 whole entry, looked up, canonical isoform): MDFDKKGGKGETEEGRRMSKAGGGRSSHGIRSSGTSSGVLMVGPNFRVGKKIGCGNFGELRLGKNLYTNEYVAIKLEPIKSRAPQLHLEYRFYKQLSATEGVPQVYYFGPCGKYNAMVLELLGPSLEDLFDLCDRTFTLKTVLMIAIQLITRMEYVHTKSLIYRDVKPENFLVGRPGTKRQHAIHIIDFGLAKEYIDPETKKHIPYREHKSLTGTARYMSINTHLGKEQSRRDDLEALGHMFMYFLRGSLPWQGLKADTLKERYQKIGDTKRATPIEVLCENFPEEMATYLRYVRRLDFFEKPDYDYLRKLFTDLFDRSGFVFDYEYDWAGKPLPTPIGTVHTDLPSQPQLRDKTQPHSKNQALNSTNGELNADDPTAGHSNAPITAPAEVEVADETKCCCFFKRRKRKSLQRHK
Sequence of Tyrosine-protein kinase Lck (Homo sapiens) (P06239 2-509 limits assumed): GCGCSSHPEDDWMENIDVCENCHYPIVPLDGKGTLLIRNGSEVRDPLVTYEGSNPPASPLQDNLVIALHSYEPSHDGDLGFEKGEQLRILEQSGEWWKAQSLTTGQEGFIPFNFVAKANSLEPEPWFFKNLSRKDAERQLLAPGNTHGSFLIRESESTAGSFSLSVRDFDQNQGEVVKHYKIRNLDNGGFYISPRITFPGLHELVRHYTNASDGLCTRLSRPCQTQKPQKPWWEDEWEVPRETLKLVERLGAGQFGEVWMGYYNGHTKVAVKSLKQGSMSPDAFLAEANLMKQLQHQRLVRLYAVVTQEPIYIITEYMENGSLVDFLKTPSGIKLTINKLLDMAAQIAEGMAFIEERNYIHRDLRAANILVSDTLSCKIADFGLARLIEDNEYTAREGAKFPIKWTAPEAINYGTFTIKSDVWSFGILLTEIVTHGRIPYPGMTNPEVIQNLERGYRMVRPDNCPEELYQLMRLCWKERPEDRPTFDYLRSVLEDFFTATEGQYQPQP
Sequence of Casein kinase II subunit alpha' (Homo sapiens) (P19784 whole entry, looked up): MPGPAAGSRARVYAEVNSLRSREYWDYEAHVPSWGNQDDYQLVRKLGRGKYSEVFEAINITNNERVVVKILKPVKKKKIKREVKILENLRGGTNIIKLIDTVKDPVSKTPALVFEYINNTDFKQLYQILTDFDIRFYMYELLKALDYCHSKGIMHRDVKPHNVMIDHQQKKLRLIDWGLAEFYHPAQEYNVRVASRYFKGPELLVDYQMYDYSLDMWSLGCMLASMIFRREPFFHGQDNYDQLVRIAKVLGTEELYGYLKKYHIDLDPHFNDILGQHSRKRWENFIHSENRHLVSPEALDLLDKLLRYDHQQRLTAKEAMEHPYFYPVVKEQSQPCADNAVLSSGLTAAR

O=C(N[C@@H](C1CC1)C(F)(F)F)c1cc(-c2cnn3cc(-c4ccc(F)cc4)cnc23)cs1
inhibition [1]: 0%
fold change (FC) [2]: 0.3
fold change (FC) [3]: 0.05
fold change (FC) [4]: 0.14

CNC(=O)c1ccccc1Oc1nc(Nc2cc(OC)c(OC)c(OC)c2)ncc1Br
inhibition [5]: 0%
inhibition [6]: 13%
inhibition [7]: 19%
inhibition [8]: 2%
fold change (FC) [9]: 0.53

CC(C)[C@H](NC(=O)c1cc(-c2cnn3cc(-c4ccc(OCCN5CCCCC5)cc4)cnc23)cs1)C(F)(F)F
inhibition [10]: 5%
inhibition [11]: 73%
fold change (FC) [12]: 0
fold change (FC) [13]: 0.05
